Data reported in ChEMBL document CHEMBL1131435, “Biphenylsulfonamide endothelin antagonists: structure-activity relationships of a series of mono- and disubstituted analogues and pharmacology of the orally active endothelin antagonist 2'-amino-N- (3,4-dimethyl-5-isoxazolyl)-4'-(2-methylpropyl)[1, 1'-biphenyl]-2-sulfonamide (BMS-187308)” (J Med Chem, 1998).

biological target: Endothelin receptor type B (Rattus norvegicus) (UniProt P21451); assay: Inhibition of [125I]ET-1 binding to rat cerebellum membranes (Endothelin B receptor) was determined in a radioligand binding assay.
Sequence (P21451 whole entry, looked up): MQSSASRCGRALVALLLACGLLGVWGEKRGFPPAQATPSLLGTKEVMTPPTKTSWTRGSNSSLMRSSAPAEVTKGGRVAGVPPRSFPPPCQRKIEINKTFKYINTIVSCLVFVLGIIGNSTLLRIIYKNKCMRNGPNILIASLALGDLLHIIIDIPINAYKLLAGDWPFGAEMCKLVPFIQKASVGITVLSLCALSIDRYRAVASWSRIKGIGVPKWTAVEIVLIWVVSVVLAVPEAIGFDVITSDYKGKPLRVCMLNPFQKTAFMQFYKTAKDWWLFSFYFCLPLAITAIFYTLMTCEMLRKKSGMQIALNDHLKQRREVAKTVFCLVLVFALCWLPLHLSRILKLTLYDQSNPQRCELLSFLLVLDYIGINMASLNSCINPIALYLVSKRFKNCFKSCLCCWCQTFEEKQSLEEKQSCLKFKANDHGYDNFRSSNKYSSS

Compound | Ki [µM]
Cc1noc(NS(=O)(=O)c2ccccc2-c2ncccn2)c1C | > 200
Cc1noc(NS(=O)(=O)c2ccccc2-c2cccs2)c1C | > 200

Second part, the compound after the results:

Ki [µM] | Compound
> 200 | Cc1noc(NS(=O)(=O)c2ccccc2-c2cccnc2)c1C
66 | Cc1noc(NS(=O)(=O)c2ccccc2-c2cc3ccccc3[nH]2)c1C
> 200 | Cc1noc(NS(=O)(=O)c2ccccc2-c2ccsc2)c1C
> 200 | Cc1noc(NS(=O)(=O)c2ccccc2-c2c[nH]c3ccccc23)c1C

biological target: Endothelin-1 receptor (Rattus norvegicus); assay: Ability to inhibit Endothelin A receptor induced contractions in rabbit carotid artery rings (ETA) was determined in an in vitro functional assay.

Ki [µM] | Compound
0.82 | Cc1noc(NS(=O)(=O)c2ccccc2-c2ccccn2)c1C
8.8 | Cc1noc(NS(=O)(=O)c2ccccc2-c2ncccn2)c1C

biological target: T1, Endothelin-1 receptor (Rattus norvegicus, UniProt P26684); assay: Ability to inhibit binding of [125I]ET1 to membranes prepared from A10 rat thoracic aorta smooth muscle (Endothelin A receptor) was determined by radioligand binding assay; format: tissue-based
T1 sequence (P26684 whole entry): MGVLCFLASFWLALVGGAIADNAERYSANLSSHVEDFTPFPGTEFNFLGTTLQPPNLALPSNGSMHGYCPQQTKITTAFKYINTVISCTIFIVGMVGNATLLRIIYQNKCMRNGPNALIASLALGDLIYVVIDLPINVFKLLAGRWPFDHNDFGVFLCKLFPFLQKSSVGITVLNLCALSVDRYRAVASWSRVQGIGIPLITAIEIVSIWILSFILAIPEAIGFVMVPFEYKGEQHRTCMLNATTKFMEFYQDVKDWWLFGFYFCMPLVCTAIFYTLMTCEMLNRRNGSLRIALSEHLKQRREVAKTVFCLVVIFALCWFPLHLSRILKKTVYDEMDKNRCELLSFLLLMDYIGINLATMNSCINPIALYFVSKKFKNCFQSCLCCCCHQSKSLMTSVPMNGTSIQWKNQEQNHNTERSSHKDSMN
Method in brief: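 Competition binding of [125I]ET-1 to membranes prepared from A10 rat thoracic aorta smooth muscle cells (ET_A). Data were fitted iteratively to a one- or two-site binding model, and Ki was calculated from the IC50. Values are reported as Ki ± SE.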

Ki [µM] | Compound
8 | Cc1noc(NS(=O)(=O)c2ccccc2Br)c1C
